Test [1] concerns the target T1, Adenosine receptor A1 (Rattus norvegicus) (UniProt P25099).
T1 sequence (whole entry): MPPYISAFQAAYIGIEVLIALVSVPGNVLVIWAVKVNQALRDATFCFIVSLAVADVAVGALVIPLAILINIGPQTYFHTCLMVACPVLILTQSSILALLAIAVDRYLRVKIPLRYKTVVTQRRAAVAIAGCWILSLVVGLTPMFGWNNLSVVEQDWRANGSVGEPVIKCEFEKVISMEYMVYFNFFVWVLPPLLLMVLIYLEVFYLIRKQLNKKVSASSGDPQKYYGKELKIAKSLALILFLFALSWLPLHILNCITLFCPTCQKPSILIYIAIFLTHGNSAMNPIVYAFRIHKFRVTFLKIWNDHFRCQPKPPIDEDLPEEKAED
In words: Displacement of [3H]CCPA from adenosine A1 receptor in rat brain cortical membrane at 100 uM by liquid scintillation counting. Format: cell membranes. In a few lines: (§1)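 Rat cortical membranes (ca. 70 μg/mL protein), pretreated with 0.2 IU/mL adenosine deaminase, incubated with [3H]CCPA in 50 mM Tris-HCl pH 7.4 for 90 min at 25 °C. Nonspecific binding with 10 μM 2-chloroadenosine. GF/B filtration, scintillation counting.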
(Loss of bound radioactivity is the signal in a displacement assay; it reports binding, not function.)

Test [2] has as its target Adenosine receptor A2a (Rattus norvegicus) (UniProt P30543). In words: Displacement of [3H]MSX-2 from A2A receptor in rat brain striatal membrane at 100 uM by liquid scintillation counting. Format: cell membranes. The procedure, abridged:
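Rat striatal membranes (ca. 70 μg/mL protein), pretreated with 0.2 IU/mL adenosine deaminase, incubated with [3H]MSX-2 in 50 mM Tris-HCl pH 7.4 for 30 min at 25 °C. Nonspecific binding with 50 μM NECA. Filtration on GF/B filters presoaked in 0.3% polyethylenimine, scintillation counting. Percent inhibition at 100 μM, n = 3.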

Test [3] concerns the target T1, Adenosine receptor A1 (Rattus norvegicus). In words: Agonist activity at adenosine A1 receptor in rat cortical membrane by [35S]GTPgammaS binding assay relative to control. Format: functional, cell membranes. The procedure, abridged:
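Rat cortical membranes (7 μg/tube) incubated 45 min at 25 °C with 0.1-0.5 nM [35S]GTPγS in 50 mM Tris-HCl pH 7.4 with 1 mM EDTA, 5 mM MgCl2, 1 mM DTT, 10 μM GDP, 100 mM NaCl, 2 IU/mL adenosine deaminase, 0.5% BSA. Nonspecific binding with 10 μM unlabeled GTPγS. Filtration, scintillation counting; stimulation expressed as percent of basal.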
In general terms: GTPγS is a poorly hydrolysed GTP analogue; its binding reports G protein activation.

Test [4] addresses T2, Adenosine receptor A1 (Rattus norvegicus, UniProt P25099).
T2 sequence (P25099 whole entry): T1 sequence (whole entry)
In words: Agonist activity at adenosine A1 receptor in rat cortical membrane by [35S]GTPgammaS binding assay. Type of test: functional, cell membranes.

For test [5], the target named is T2, Adenosine receptor A1. In words: Displacement of [3H]CCPA from adenosine A1 receptor in rat brain cortical membrane by liquid scintillation counting. Type of test: cell membranes. In a few lines: as §1
In test [6] the target is T3, Adenosine receptor A1 (Homo sapiens, UniProt P30542).
T3 sequence (P30542 whole entry): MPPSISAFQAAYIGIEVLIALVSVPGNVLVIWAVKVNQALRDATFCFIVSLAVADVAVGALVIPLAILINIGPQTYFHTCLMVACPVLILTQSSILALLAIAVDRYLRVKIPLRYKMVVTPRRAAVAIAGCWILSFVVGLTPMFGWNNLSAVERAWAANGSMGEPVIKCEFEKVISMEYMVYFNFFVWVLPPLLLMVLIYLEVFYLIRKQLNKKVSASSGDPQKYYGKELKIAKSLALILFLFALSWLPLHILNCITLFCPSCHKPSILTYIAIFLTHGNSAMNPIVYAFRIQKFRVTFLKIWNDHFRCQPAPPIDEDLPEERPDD
In words: Displacement [3H]DPCPX from of human adenosine A1 receptor at low affinity state expressed in CHO cells. Type of test: cell-based. The procedure, abridged:
(§2)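 CHO-hA1 membranes (20 μg/mL protein), competition against [3H]DPCPX with or without 100 μM GTP. Incubation in 50 mM Tris-HCl pH 7.4, 90 min at 25 °C, after adenosine deaminase pretreatment. Nonspecific binding with 10 μM DPCPX. GF/B filtration, scintillation counting. Ki values for high- and low-affinity states taken from the biphasic curve without GTP.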

The target of test [7] is T3, Adenosine receptor A1. In words: Displacement [3H]DPCPX from of human adenosine A1 receptor expressed in CHO cells in presence of GTP. Format: cell-based. In a few lines: as §2
Test [8] addresses T3, Adenosine receptor A1. In words: Displacement [3H]DPCPX from of human adenosine A1 receptor at high affinity state expressed in CHO cells. Type of test: cell-based. In a few lines: as §2
For a further test, the species on record is Rattus norvegicus. In words: Displacement of [3H]flunitrazepam from GABAA receptor in rat brain cortical membrane at 10 uM. Type of test: cell membranes.

Structures are written as SMILES.

Adenosine receptor A2a (Rattus norvegicus), sequence (P30543 whole entry): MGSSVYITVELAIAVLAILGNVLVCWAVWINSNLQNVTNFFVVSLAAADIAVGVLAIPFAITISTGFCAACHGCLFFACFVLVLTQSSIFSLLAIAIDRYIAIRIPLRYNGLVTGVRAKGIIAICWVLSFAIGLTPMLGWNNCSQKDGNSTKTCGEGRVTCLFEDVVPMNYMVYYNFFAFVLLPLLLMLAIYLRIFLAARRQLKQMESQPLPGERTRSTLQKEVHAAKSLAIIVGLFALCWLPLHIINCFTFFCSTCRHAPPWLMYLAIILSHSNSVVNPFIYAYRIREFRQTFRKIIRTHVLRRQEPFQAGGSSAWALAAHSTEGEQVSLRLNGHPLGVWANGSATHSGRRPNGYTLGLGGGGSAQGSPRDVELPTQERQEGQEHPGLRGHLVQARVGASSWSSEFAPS

`COc1cc([C@H]2OC[C@](O)(Cc3ccc(O[C@@H]4O[C@H](CO)[C@@H](O)[C@H](O)[C@H]4O)c(OC)c3)[C@]2(O)CO)ccc1O`: the inhibition in test [1] came out at 29%; in test [2], 0%.

In turn, `OC[C@H]1O[C@@H](n2cnc3c(NC4CCCC4)ncnc32)[C@H](O)[C@@H]1O` yielded an Activity in [3] of 193%.

On to `COc1cc([C@H]2OC[C@](O)(Cc3ccc(O[C@@H]4O[C@H](CO)[C@@H](O)[C@H](O)[C@H]4O)c(OC)c3)[C@@H]2COC[C@H]2O[C@@](CO)(O[C@H]3O[C@H](CO)[C@@H](O)[C@H](O)[C@H]3O)[C@@H](O)[C@@H]2O)ccc1O`, for which, at Adenosine receptor A1 [4], it took 3.98 µM to reach a half-maximal effect (EC50). Moreover, the Ki at Adenosine receptor A1 [5] turned out to be 5.28 µM; on Adenosine receptor A1 [6], 23.6 µM; on Adenosine receptor A1 [7] it was 31 µM; at Adenosine receptor A1 [8], 0.026 µM. Further, the results for the inhibition in [1] and in [2] were 80% and 49%, respectively. The Activity in test [3] turned out to be 126%.

On to `COc1cc([C@H]2OC[C@H](Cc3ccc(O[C@@H]4O[C@H](CO)[C@@H](O)[C@H](O)[C@H]4O)c(OC)c3)[C@]2(O)CO)ccc1O`, for which the inhibition in test [1] was found to be 29%; in test [2], 11%.

`COc1cc([C@H]2OC[C@H]3[C@@H]2CO[C@@H]3c2ccc(O[C@@H]3O[C@H](CO)[C@@H](O)[C@H](O)[C@H]3O)c(OC)c2)ccc1O[C@@H]1O[C@H](CO)[C@@H](O)[C@H](O)[C@H]1O`: the Activity in the test listed under Rattus norvegicus is 23%.

For the compound `Cn1c(=O)c2c(ncn2C)n(C)c1=O`, the inhibition in test [2] was determined as 58%.

Usually inhibition stands for the drop in the measured response relative to a control, in per cent. As a reminder, the EC50 is the concentration needed to bring the measured effect to its halfway point. Usually Ki stands for a measure of affinity in units of concentration, obtained from inhibition or displacement.

Source of the values: ChEMBL document CHEMBL1150660, “Lignans isolated from valerian: identification and characterization of a new olivil derivative with partial agonistic activity at A(1) adenosine receptors” (J Nat Prod, 2002).
